# TbMetRS inhib = blocks T. brucei methionyl-tRNA synthetase activity; inhibition, % at 11.9 µM; purified T. brucei MetRS, ATP depletion, Kinase-Glo luminescence; AID 624268; 360,000 tested, 0.4% active;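 active means inhibition above a per-plate cutoff of the control wells' mean inhibition plus 3 SD, cut at about 5.5% in these data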
#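 technique = Kinase-Glo luminescence, ATP depletion format | system = purified MetRS (methionyl-tRNA synthetase) enzyme from Trypanosoma brucei | timing = 15 min preincubation, 2 h reaction, all 25 °C | evaluation = percent inhibition versus plate control medians | dosing = single dose, 11.9 µM final nominal, 0.9% final DMSO | also added = substrates ATP, L-methionine and bulk Escherichia coli tRNA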
# SKN-1 inh = C. elegans SKN-1 inhibition; inhibition, % at 21.8 µM; C. elegans VP596 Pgst-4::GFP/RFP ratio, acrylamide-induced, 24 h; AID 624304; 360,000 tested, 0.49% active;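 active means interference check ratio from 0.5 to 1.5 plus GFP to RFP signal ratio inhibition reaching or exceeding a fixed threshold, cut at about 30% in these data, passing the limit was not always enough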
# PREPL inhibitor = inhibitors of human prolyl oligopeptidase-like enzyme PREPL; inhibition, % at 5.96 µM; 320,000 tested, 0.68% active; Q4J6C6; recombinant PREPL, fluorescence polarization activity-based probe; in the data active means inhibition above about 43%
# iPSC survival up = hiPSC single-cell survival enhancement. ATPlite luminescence; 100% = ROCK inhibitor wells, 0% = DMSO. survival enhancement, % at 20 µM. 360,000 tested, 0.044% active; in the data active means survival enhancement above about 18%;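 further: cells exposed to compounds for 16 hours before the ATP read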
# MT1-MMP act inh = blocks activation of human MT1-MMP | P50281 | 360,000 tested, 0.061% active | GFP/RFP ratio change, % at 20 µM | AID 651647 | HT1080 RFP-PRO-GFP cells, GFP/RFP ratio fluorescence, overnight; percent of plate control window, DMSO zero;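 active means GFP/RFP ratio change of at least 30% with cell ATP level not reduced by more than half and red fluorescence within 50% of control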
#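 Material: RFP-PRO-GFP reporter HT1080 cells. Dosing: single-point 20 µM compound, 1% DMSO. Controls: DMSO and RFP-L50D-GFP cell wells. Timing: cells overnight before dosing, compound overnight, 37 °C, 5% CO2. Measure: GFP/RFP fluorescence ratio.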
# eLon inh = E. coli protease La inhibition. P0A9M0. 360,000 tested, 0.42% active. AID 602123. purified E. coli Lon protease, fluorescence polarization. inhibition, % at 7.94 µM; in the data active means inhibition above about 13%, passing the limit was not always enough
# Hits are given with their value; 0 = inactive; - = no result shown. Compounds with a hit are over-represented: about 1.8% of the library has one in this group of screens.
SMILES,TbMetRS inhib,SKN-1 inh,PREPL inhibitor,iPSC survival up,MT1-MMP act inh,eLon inh
Cc1cc2cc(CNC(=O)C(C)Oc3ccccc3)ccc2n1C (centres undefined),0,0,0,0,0,0
Cc1cccn2c(=O)c(C=O)c(N3CCCCCC3)nc12,0,37,0,0,0,0
Nc1ncc(-c2ccc(-c3ccccc3)cc2F)cc1-c1ccccc1F,0,40,-,0,0,0
O=C(/C=C/c1cccs1)N1CCc2ccccc21,0,35,0,0,0,0
Cc1cccc(N2C(=O)CC(N3CCC(c4nc5ccccc5[nH]4)CC3)C2=O)c1 (centres undefined),0,0,0,0,0,0
Cc1ccc(S(=O)(=O)NNC(=O)c2cc3cc4ccccc4nc3s2)cc1,8.3,0,0,0,0,0
CCN(CC)CCN1C(=O)C(=O)/C(=C(/O)c2cnn(-c3ccccc3)c2C)C1c1ccc(C)o1 (centres undefined),0,46,0,0,0,0
Brc1ccc(-c2nnc(-c3cccnc3)o2)cc1,0,48.1,0,0,0,0
O=C(/C=C\Nc1ccccn1)c1ccc(Cl)cc1,0,41.5,0,0,0,0
CC1C/C(=C\c2ccccc2[N+](=O)[O-])c2nc3ccccc3c(C(=O)O)c2C1 (centres undefined),0,0,0,0,0,0
COc1ccccc1CC1(C)C(=O)Nc2ccc(S(=O)(=O)NC3CCCCC3)cc21 (centres undefined),0,0,-,0,0,0
CN1Cc2c(N3CCOCC3)nc3sc(C(=O)c4ccc(Br)cc4)c(N)c3c2CC1(C)C,0,0,68,0,0,0
COC(=O)C(C(=O)OC)c1ccccc1NS(=O)(=O)c1ccc(C)cc1,0,0,-,-,0,-
Cc1ccc(N2C(=O)c3cccc4c([N+](=O)[O-])ccc(c34)C2=O)c2cccnc12,0,0,0,0,0,0
Cc1ccc(-c2nc3sc4c(c3c(=O)n2N)CCCC4)cc1,0,0,0,0,0,0
O=C(C(O)c1ccc(Br)cc1)N1CCC(Nc2ccc3[nH]ncc3c2)CC1 (centres undefined),0,0,-,111,0,0
Cc1ccccc1C(=O)N1CCN(c2nc(N3CCOCC3)nc(N3CCOCC3)n2)CC1,0,0,0,0,0,0
O=NN(Cc1cccnc1)C(=O)NC1CCCCC1,0,0,-,0,0,0
O=C(O)c1ccc2c3n(nc2c1)-c1ccc(Cl)cc1CO3,-,-,0,-,-,-
C=CCN(c1ccc(C(=O)Nc2ccc(C)cc2)cc1)S(C)(=O)=O,0,0,0,0,0,0
COc1ccc2c(c1)Cc1sc(NC(=O)c3ccccc3)nc1-2,0,42,0,0,0,0
C[C@@H]1CN([C@H](C)CO)C(=O)CCCn2cc(nn2)CO[C@H]1CN(C)C(=O)C1CCCCC1,0,0,-,0,0,0
O=C1C=C(Nc2ccc(Cl)cc2)CC(c2ccccc2)C1 (centres undefined),0,0,0,0,0,0
CC(C)c1ccc(S(=O)(=O)Nc2ccc(N3CCOCC3)cc2)cc1,0,0,0,0,0,0
COc1cc(CNc2ncnc3c2ncn3[C@H]2CN(Cc3ccc4c(c3)OCO4)C[C@@H](CO)O2)cc(OC)c1OC,0,0,-,0,0,0
SMILES,TbMetRS inhib,SKN-1 inh,PREPL inhibitor,iPSC survival up,MT1-MMP act inh,eLon inh
Fc1ccc(-n2nnc(-c3nccs3)n2)cc1,0,71.4,0,0,0,0
COc1ccc(CS(=O)(=O)/C(Cl)=C(/Cl)C(=O)Nc2ccc(OC)nc2)cc1,0,0,0,37,0,0
CCNC(=O)c1ccc(=O)n(Cc2ccc(Cl)cc2Cl)c1,0,0,0,0,0,0
O=c1cc(-c2ccccc2)oc2ccc3ccccc3c12,0,36,-,0,0,0
c1ccc(CNc2ccccn2)cc1,0,0,0,0,0,0
COc1ccc(Cc2c(N)nc(N)nc2N)cc1,0,0,0,0,0,0
COc1cc(CNC2CCCC2)cc(Cl)c1OCc1ccc(F)cc1,0,56.3,0,0,0,0
COc1ccc(/C=C2\Oc3cc(OC(=O)N4CCOCC4)ccc3C2=O)cc1,0,0,0,0,0,0
Cc1cnc(C(=O)N(CCCn2ccnc2)C2C(=O)Nc3ccccc3N=C2c2ccccc2)cn1 (centres undefined),0,37.1,-,0,0,0

# Screening data deposited in PubChem BioAssay by several laboratories.
